Source: PubChem BioAssay
Most compounds without a hit are left out; they make up all but 1.6% or so of the library.
PAD4 inh: blocks human protein arginine deiminase 4 | recombinant PAD4, RCA probe fluorescence polarization | Q9UM07 | AID 485272 | inhibition, % at 6.36 µM | 330,000 tested, 0.41% active;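 active means percent inhibition above a cutoff equal to the mean of all tested compounds plus 3 SD, cut at about 15% in these data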
Target sequence (Q9UM07 whole entry, looked up): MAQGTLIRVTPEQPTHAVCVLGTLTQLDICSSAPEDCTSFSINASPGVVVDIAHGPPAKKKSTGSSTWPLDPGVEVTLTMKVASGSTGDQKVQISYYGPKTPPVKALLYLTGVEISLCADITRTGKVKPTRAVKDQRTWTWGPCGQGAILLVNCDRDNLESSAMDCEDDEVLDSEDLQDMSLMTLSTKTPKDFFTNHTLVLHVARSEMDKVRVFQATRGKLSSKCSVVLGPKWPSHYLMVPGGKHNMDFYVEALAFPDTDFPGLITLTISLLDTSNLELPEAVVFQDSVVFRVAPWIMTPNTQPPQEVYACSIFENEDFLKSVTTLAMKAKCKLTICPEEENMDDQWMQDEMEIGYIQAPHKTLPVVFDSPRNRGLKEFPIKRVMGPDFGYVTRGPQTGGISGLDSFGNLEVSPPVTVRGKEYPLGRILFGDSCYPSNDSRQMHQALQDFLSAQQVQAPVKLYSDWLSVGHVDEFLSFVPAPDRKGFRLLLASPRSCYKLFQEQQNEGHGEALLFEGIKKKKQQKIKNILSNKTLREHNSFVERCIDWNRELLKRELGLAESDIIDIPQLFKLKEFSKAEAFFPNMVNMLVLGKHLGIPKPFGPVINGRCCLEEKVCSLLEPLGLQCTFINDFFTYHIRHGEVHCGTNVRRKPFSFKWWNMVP
HKDC1 inhibitor: inhibitors of human hexokinase HKDC1 | Q2TB90 | recombinant HKDC1, G6PDH/diaphorase resazurin coupled fluorescence | inhibition, % at 20 µM | 340,000 tested, 0.16% active;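 active means inhibition above about 35% when tested at 20 µM, limit read from the data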
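System: Recombinant HKDC1 hexokinase | Amount: HKDC1 at 5 µg/mL | Reagent: Glucose with 1 mM ATP | Doses: Single 20 µM dose | Incubation: Reaction time 90 min, room temperature, protected from light | Signal: Coupled resazurin fluorescence, excitation 525 nm, emission 613 nm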
CTSL1 counter: blocks F. hepatica cathepsin L1 in PFM18AAP counter-screen; recombinant F. hepatica cathepsin L1, Z-Leu-Arg-MCA fluorescence; inhibition, % at 5.96 µM; 300,000 tested, 0.49% active; AID 1906;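 active means inhibition above the mean of all tested compounds plus 3 SD, set per screening campaign, cut at about 17% in these data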
TDP2 absorb: blocks human TDP2 phosphodiesterase activity; O95551; recombinant TDP2, T5PNP hydrolysis, p-nitrophenol absorbance 415 nm; inhibition, % at 12.8 µM; 370,000 tested, 0.34% active; AID 720702;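 active means inhibition above the mean of all tested compounds plus 3 SD, set per campaign, cut at about 25% in these data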
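Incubation: 2 h at 37 °C; Test system: recombinant human TDP2; Quantity: enzyme 120 nM; Read-out basis: percent inhibition; Medium: 50 mM Tris-HCl pH 7.5 with Mg2+, KCl, DTT, BSA; Repeats: single replicate; Compound: 12.8 µM single point, 1% DMSO; Signal: epi absorbance; Reagent: 5 mM T5PNP chromogenic substrate; Benchmarks: no-enzyme high, DMSO-plus-enzyme low.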
GSTO1 counter: blocks human GSTO1 in RBBP9 counter-screen; P78417; recombinant GSTO1, activity-based probe fluorescence polarization; inhibition, % at 5.96 µM; 300,000 tested, 1.1% active; AID 1974;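 active means inhibition above the campaign mean inhibition plus 3 SD, cut at about 35% in these data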
UCH37 DUB inh: human UCH37 deubiquitinating enzyme inhibition; Q9Y5K5; AID 588478; purified proteasome/UCH37, Ub-AMC cleavage fluorescence; inhibition, % (no concentration beside the values); 330,000 tested, 0.33% active;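 active means mean inhibition over replicate wells above about 20%, limit read from the data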
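Material: human UCH37 enzyme supplied as purified proteasome complex / Amount: 0.15 nM proteasome as dispensed / Buffer or medium: pH 7.4 Tris-HCl (50 mM) with ovalbumin, ATP-MgCl2, DTT / Times: preincubation 30 min, reaction 25 min, room temperature / Technique: AMC fluorescence from Ub-AMC cleavage, excitation 355 nm, emission 460 nm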
GSTO1 confirm: GSTO1 (human) inhibition, confirmation. shares compounds with GSTO1 counter. recombinant GSTO1, probe fluorescence polarization. inhibition, % at 5.96 µM. 2,400 tested, 54% active. AID 2176;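 active means inhibition above the primary screen's cutoff, its mean inhibition plus 3 SD, cut at about 35% in these data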;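 further: loss of polarization as inhibitors block binding of rhodamine sulfonate ester activity probe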
GSTO1 ABPP inh: inhibitors of recombinant human GSTO1 | shares compounds with GSTO1 counter | gel ABPP SE-Rh probe fluorescence | inhibition, % at 1 µM | 130 tested, 30% active | AID 463110;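 active means inhibition of the enzyme GSTO1 above about 75%, limit read from the data; inactive means inhibition below that limit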
Hits are given with their value; - = inactive; . = no result shown; ! = a repeat was not active.

SMILES	PAD4 inh	HKDC1 inhibitor	CTSL1 counter	TDP2 absorb	GSTO1 counter	UCH37 DUB inh	GSTO1 confirm	others
CN(C)S(=O)(=O)c1cccc(N=C2NN=C(c3ccccc3)CS2)c1	-	-	-	-	-	-	.
O=C(NN=Cc1ccc(N2CCOCC2)cc1)C1COc2ccccc2O1 (centres undefined)	.	.	.	.	.	-	.
CCOC(=O)c1c(N=Cc2cc(OC)cc([N+](=O)[O-])c2O)sc(C)c1C	.	.	.	.	.	-	.
CC1=CC(=O)c2ccccc2C1=O	-	-	-	-	39!	-	50
Cc1ccc(C2Nc3cccc4cccc(c34)N2)s1	-	-	-	-	44	-	-
Cc1cc(/C=C2\SC(=S)NC2=O)c(C)n1C1CC1	-	-	-	-	40	-	51
O=C(NN=Cc1ccncc1)/C(=C/c1ccccc1)NC(=O)c1ccccc1	.	.	.	.	.	-	.
CC1=NN(c2ccccc2)C(=O)/C1=C/c1cc2cc(C)ccc2nc1N1CCCCC1	20.5	.	-	.	68.3	.	-
Cc1nc2ccccc2c(=O)n1/N=C/c1c(O)ccc2ccccc12	-	-	-	-	63	.	-
O=C(C1=NN[C@@H]2C(=O)N(c3cccc(F)c3)C(=O)[C@H]12)c1cnccn1	-	-	-	-	-	-	.
Cc1cc(C(=O)CCl)c(C)n1-c1cccc([N+](=O)[O-])c1	-	-	-	-	96.0	-	94.2
CCCN1C(=S)c2ccccc2C1c1ccccc1 (centres undefined)	-	-	-	-	60	-	-
C=CCN1C=C2C(=O)C(C)(OC(=O)c3ccco3)C(=O)C(C=C)=C2C=C1C1CC1 (centres undefined)	-	.	-	.	39.1	.	-
COC(=O)C1(C)Cc2cc(OC(C)=O)c(OC(C)=O)cc2N1 (centres undefined)	-	.	-	.	66.1	.	-
CC(=O)C(C(C)=O)c1c(Cl)c(O)c(O)c2c(C(=O)c3ccccc3)coc12	-	-	-	-	57.9	-	-
COc1ccc(NS(=O)(=O)c2ccc3c(c2)N(C(C)=O)CCO3)c(OC)c1	-	-	-	-	-	-	.
O=C(NCc1ccccc1)[C@]1(C(F)(F)F)C[C@H](CCc2ccccc2)CCCO1	-	-	-	-	-	-	.
CCCCCCC(=O)NN=C(C)Cc1ccccc1	.	.	.	.	.	-	.
Cc1cccc(NC(=O)Cn2nnc(C(=O)Nc3ccc(F)c(Cl)c3)c2N)c1	-	-	-	-	43	-	-
C/C(CC(=O)Nc1ccc(Cl)c(C(F)(F)F)c1)=N\NC(=O)c1ccccc1O	-	-	-	-	-	.	.
N/C(=N/OC(=O)c1ccccc1Cl)c1ncc([N+](=O)[O-])s1	-	-	-	-	47	.	-
CCc1nn2c(=O)cc(COc3ccc(/C=C4\C(=N)N5N=C(CC(C)C)SC5=NC4=O)cc3)nc2s1	-	-	-	.	-	-	.
O=CN/C=C/c1cc(O)ccc1O	-	-	-	-	72	-	-
CCN(CC)S(=O)(=O)c1ccc(S(=O)(=O)N2CCN(CCC#N)CC2)cc1	-	-	-	-	-	-	.
COc1ccc(S(=O)(=O)N=C2C=CC(=O)C(C)=C2C)cc1	.	.	.	.	.	-	.
SMILES	PAD4 inh	HKDC1 inhibitor	CTSL1 counter	TDP2 absorb	GSTO1 counter	UCH37 DUB inh	GSTO1 confirm	others
Cn1ccnc1C(=NNC(=O)c1ccc(O)cc1)c1cccc([N+](=O)[O-])c1	.	.	.	.	.	-	.
COc1ccc(N(/N=C2\Sc3ccccc3C2=O)C(C)=O)cc1	.	-	.	-	.	.	.
O=C(N/N=C/c1cc(Br)c(Br)o1)c1cccnc1	-	-	-	-	44	.	-
O=c1[nH]c2ccc(Br)cc2c(-c2ccccc2)c1CN1CCOCC1	-	-	-	-	63.7	-	-
COc1ccc(/C=C2\SC(=O)NC2=S)cc1OC	-	-	-	-	62	-	72
CC(C)c1[nH]nc2c1C(c1cccs1)C(C#N)=C(N)O2 (centres undefined)	-	-	-	-	-	-	.
Cc1ccccc1N1C(=O)C(Cl)=C(N2CCOCC2)C1=O	-	-	-	-	-	-	.
COc1cc(C=NNC(=O)c2nonc2C)ccc1O	.	.	.	.	.	-	.
COc1cccc(-c2[nH]nc3c2C(c2ccsc2)C(C#N)=C(N)O3)c1 (centres undefined)	-	-	-	-	51	-	-
O=S(=O)(c1ccc(Cl)cc1)c1cc(O)ccc1O	-	-	-	-	61.2	-	-
COc1ccccc1CCNC(=O)C(=O)Nc1cc2c3c(c1)C(C)C(=O)N3CCC2 (centres undefined)	-	-	-	-	-	-	.
O=C(OCC(=O)N1CCN(c2ccccc2)CC1)C1=COCCO1	-	-	-	-	67	-	-
O=C(Oc1ccc(OC(=O)c2ccco2)c(S(=O)(=O)c2ccc(Br)cc2)c1)c1ccco1	-	-	-	.	49	.	-
Cc1ccc(-c2nnc(SCC(=O)CC(=O)Nc3ccccc3)n2C)cc1	-	-	-	-	-	-	.
CCOc1ccc(C(CCC(=O)O)=NNC(=S)NCCc2ccccc2)cc1	.	.	.	.	.	-	.
Cc1ccc(NC(=O)CSc2nnc(CN3CCOCC3)n2C)cc1C	-	-	-	-	-	-	.
COc1ccccc1NS(=O)(=O)c1cccc(C(=O)NN=Cc2ccc3c(c2)OCCO3)c1	.	.	.	.	.	-	.
CCCc1ccc(C(=O)N2CCN(c3ccccc3OCC)CC2)cc1	-	-	-	-	45.8	-	-
Nc1ccc(N2CCCCC2)cc1N1CCCCC1	-	-	-	-	57	-	-
Clc1ccc(-c2nnc(SCc3nc(-c4ccccc4)no3)o2)cc1	-	-	-	-	40	-	46
CC1CCc2c(sc3nc(C(C)(C)C)nc(N4CCN(C(=O)CCl)CC4)c23)C1 (centres undefined)	-	-	-	-	73.5	.	73.5	GSTO1 ABPP inh=-
N#Cc1ccccc1OCC(=O)Nc1c(C(=O)C2CC2)oc2ccccc12	-	-	-	-	81.3	-	97.6
COc1ccc(/C=C(/NC(=O)c2ccc(C)cc2)C(=O)NCC2CCCO2)cc1 (centres undefined)	-	-	-	-	-	-	.
CC(=O)c1c(C)nc(-c2ccc(Cl)cc2)nc1N=CN(C)C	-	-	-	-	38.2	-	-
Cc1cccc(NC(=O)CN2C(=O)S/C(=C\c3ccc(-c4cccc(C(=O)O)c4C)o3)C2=O)c1	-	-	-	-	-	-	.
SMILES	PAD4 inh	HKDC1 inhibitor	CTSL1 counter	TDP2 absorb	GSTO1 counter	UCH37 DUB inh	GSTO1 confirm	others
Cc1ccc(Cl)c(NC(=O)COC(=O)c2ccccc2C(=O)c2ccc(Cl)c([N+](=O)[O-])c2)c1Cl	-	-	-	-	49.2	-	52.2
Cc1cc(C)cc(NC(=O)CCc2c(C)nn(-c3ccc(N4CCCCC4)nn3)c2C)c1	-	-	-	-	67	-	-
Cn1c(=O)oc2cc(S(=O)(=O)NC3CCCCCCC3)ccc21	-	-	-	-	43	-	39
O=C(c1ccccc1)c1coc2c1C(=O)c1ccccc1C2=O	-	-	20	-	60	-	39
O=C(O)c1cccc(-c2ccc(C=c3sc4nc5ccccc5n4c3=O)o2)c1	.	.	.	.	.	-	.
COC(=O)CCC(=O)OC1(C)C(=O)C2=CN(CCCOC(C)C)C(c3ccc(OC)cc3)=CC2=C(Br)C1=O (centres undefined)	-	-	-	.	52	-	65
CC(C)(C)c1cccc(C=NO)c1O	.	.	.	.	.	-	.
COc1ccc(C(C(=O)NC2CCCCC2)N(C(=O)CCl)c2ccc(Cl)cc2)cc1 (centres undefined)	-	-	-	.	97	-	89	GSTO1 ABPP inh=91
